This passage reports Ki results from ChEMBL document CHEMBL3797060, “Discovery of 5-Chloro-1-(5-chloro-2-(methylsulfonyl)benzyl)-2-imino-1,2-dihydropyridine-3-carboxamide (TAK-259) as a Novel, Selective, and Orally Active α1D Adrenoceptor Antagonist with Antiurinary Frequency Effects: Reducing Human Ether-a-go-go-Related Gene (hERG) Liabilities” (J Med Chem, 2016).

Some results are limits rather than exact numbers.

In general, Ki refers to the dissociation constant of the complex between target and ligand, obtained from inhibition or displacement. Low readings indicate a stronger hold on the target, high ones a looser hold on the target.

The target in this assay is T1, Alpha-1D adrenergic receptor (Homo sapiens, UniProt P25100).
T1 sequence (P25100 whole entry): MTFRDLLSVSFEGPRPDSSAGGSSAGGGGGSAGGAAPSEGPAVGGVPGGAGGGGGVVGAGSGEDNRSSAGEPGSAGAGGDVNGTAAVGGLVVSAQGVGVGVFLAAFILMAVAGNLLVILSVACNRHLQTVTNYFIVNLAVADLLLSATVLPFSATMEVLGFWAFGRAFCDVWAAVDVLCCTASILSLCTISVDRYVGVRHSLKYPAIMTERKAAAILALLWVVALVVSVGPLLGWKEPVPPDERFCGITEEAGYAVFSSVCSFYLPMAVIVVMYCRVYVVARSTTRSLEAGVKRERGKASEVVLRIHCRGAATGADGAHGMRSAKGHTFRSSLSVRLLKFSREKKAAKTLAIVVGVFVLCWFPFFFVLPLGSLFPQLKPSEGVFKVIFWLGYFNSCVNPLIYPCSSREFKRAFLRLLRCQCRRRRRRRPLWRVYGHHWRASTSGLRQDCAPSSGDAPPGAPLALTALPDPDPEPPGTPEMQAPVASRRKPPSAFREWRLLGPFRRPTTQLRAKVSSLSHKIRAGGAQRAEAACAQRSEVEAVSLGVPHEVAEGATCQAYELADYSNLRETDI
Description: Displacement of 7-methoxy-[3H]-prazosin from human alpha1D adrenergic receptor expressed in CHO-K1 cell membranes incubated for 60 mins by liquid scintillation counting analysis. The essentials:
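CHO-K1 stable-line membranes (10 µg protein), 2.5 nmol/L ligand, Tris-HCl pH 7.5 with MgCl2, EDTA and 0.5% BSA, 12 compound concentrations, room temperature. Filtered and counted; nonspecific binding with 10 µmol/L phentolamine. IC50 by logistic regression, converted to Ki by Cheng-Prusoff with Kd 0.93 (α1A), 0.35 (α1B), 0.26 (α1D) nmol/L. Triplicate mean, 95% CI.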
Turning to `COc1cccc(Cn2cc(Cl)cc(C(N)=O)c2=N)c1`, the affinity, expressed as Ki, was 0.0087 µM.

The compound `N=c1c(C(N)=O)cccn1Cc1ccccc1` registered a Ki of 0.88 µM.

`N=c1c(C(N)=O)cc(Cl)cn1Cc1ccccn1` yielded a Ki of 0.42 µM.

Regarding `N=c1c(C(N)=O)cc(Cl)cn1CCc1ccccc1`, affinity was put at a Ki of 0.016 µM.

Turning to `CC(C)(C)Cn1cc(Cl)cc(C(N)=O)c1=N`, the affinity corresponds to a Ki of 0.82 µM.

`NC(=O)c1cc(Cl)cn(Cc2ccccc2)c1=O`: the Ki was over 0.94 µM.

Turning to `N=c1c(C(N)=O)cc(Cl)cn1Cc1cccnc1`, the affinity, expressed as Ki, was 0.25 µM.

In the case of `N=c1c(C(N)=O)cc(Br)cn1Cc1ccccc1`, affinity was put at a Ki of 0.16 µM.

As to `N=c1c(C(N)=O)cc(Cl)cn1Cc1ccco1`, the Ki was found to be 0.16 µM.

`CN(C)C(=O)c1cc(Cl)cn(Cc2ccccc2)c1=N`: the inhibition constant (Ki) was over 0.94 µM.

Take `CS(=O)(=O)c1cccc(Cn2cc(Cl)cc(C(N)=O)c2=N)c1`: the Ki was found to be 0.052 µM.

Turning to `N#Cc1cccc(Cn2cc(Cl)cc(C(N)=O)c2=N)c1`, the affinity corresponds to a Ki of 0.01 µM.

`N=c1c(C(N)=O)cc(Cl)cn1CCCc1ccccc1` yielded a Ki of 0.054 µM.

The compound `N=c1c(C(N)=O)cc(Cl)cn1-c1ccccc1` showed a Ki of over 0.94 µM.

In the case of `N=c1c(C(N)=O)cc(Cl)cn1Cc1ccccc1Cl`, the affinity corresponds to a Ki of 0.039 µM.

`N=c1c(C(N)=O)cc(Cl)cn1Cc1ccc(Cl)cc1` gave a Ki of 0.023 µM.

`Cc1cccc(Cn2cc(Cl)cc(C(N)=O)c2=N)c1` yielded a Ki of 0.0075 µM.
